Most compounds without a hit are left out; they make up all but 2.2% or so of the library.
FLuc act counter: firefly luciferase counter-screen for stimulation assays; P08659; ATPlite luciferase biochemical, luminescence, 10 min; 0 = ATP-free wells, 1 = DMSO control; activation factor at 10 µM; 200,000 tested, under 10 active; AID 1027;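 active means luciferase activation factor, scaled between plate controls, of at least 2 with compound at 10 µM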
Target sequence (P08659 whole entry, looked up): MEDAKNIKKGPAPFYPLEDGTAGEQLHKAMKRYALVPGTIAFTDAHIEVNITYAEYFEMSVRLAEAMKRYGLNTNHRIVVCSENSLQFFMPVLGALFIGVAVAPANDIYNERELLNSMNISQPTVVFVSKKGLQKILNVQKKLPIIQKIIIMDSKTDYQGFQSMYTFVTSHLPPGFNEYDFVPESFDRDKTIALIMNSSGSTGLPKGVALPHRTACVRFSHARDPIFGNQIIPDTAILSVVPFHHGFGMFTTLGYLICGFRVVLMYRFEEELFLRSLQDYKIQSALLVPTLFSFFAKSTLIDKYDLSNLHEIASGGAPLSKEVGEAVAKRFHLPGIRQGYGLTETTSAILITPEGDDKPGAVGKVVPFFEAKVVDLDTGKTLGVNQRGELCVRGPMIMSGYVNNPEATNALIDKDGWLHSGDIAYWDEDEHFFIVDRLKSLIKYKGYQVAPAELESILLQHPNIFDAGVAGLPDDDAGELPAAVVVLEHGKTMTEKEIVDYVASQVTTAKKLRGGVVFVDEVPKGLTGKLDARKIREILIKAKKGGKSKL
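System: luciferase plus luciferin reagent, cell-free; medium: PBS as buffer for the ATP substrate; dosing: test compounds dosed from 2 mM stocks in 100% DMSO; timing: 10 min post-reagent at room temperature; measured by: luminescence measurement of luciferase light output; evaluation: luciferase activation, seen as luminescence increase over controls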
TRAIL sens C8: sensitizes caspase-8 expressing cells to TRAIL | AID 624354 | inhibition (viability loss, TRAIL sensitization), % at 10 µM | 1% of 360,000 active | NB7+C8 cells + TRAIL, ATPlite viability luminescence;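 active means compounds causing at least 50% loss of cell viability in the single-dose screen, relative to plate controls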
NF-kB neuron act: raises NF-kB expression in human neuronal cells. AID 1239. fold change at 12.5 µM. NF-kB reporter expression; hits give high values. 1.6% of 190,000 active; in the data active means fold change above about 3.3
APP 5'UTR act: activates APP 5'UTR luciferase reporter. SH-SY5Y APP 5'UTR luciferase reporter, luminescence; zero percent = DMSO vehicle wells. activation, % at 2 µM. 1% of 190,000 active;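 active means activation above a set limit, based on mean plus 3 SD of controls, cut at about 140% in these data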
FLuc inhib CS: Photinus pyralis luciferase inhibition counter-screen | P08659 | ATPLite firefly luciferase biochemical luminescence, 10 min | 1.5% of 200,000 active | AID 1006 | inhibition, % at 10 µM;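 active means inhibition above about 50% when tested at 10 µM, limit read from the data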
PPC-1+TRAIL kill: PPC-1 cancer cell killing with TRAIL present | cell killing (% activity), % at 4 µM or 5 µM | PPC-1 cells + TRAIL, ATPLite viability luminescence | AID 1443 | 0.41% of 220,000 active;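 active means cell killing above 50% in the first pass at 4 µM, then a duplicate retest at 5 µM averaging 50% or more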
Hits are given with their value; . = inactive; / = not tested or not shown.

SMILES	FLuc act counter	TRAIL sens C8	NF-kB neuron act	APP 5'UTR act	FLuc inhib CS	PPC-1+TRAIL kill
Oc1ccc(N2CCN(c3ncnc4sc5c(c34)CCC5)CC2)cc1	.	.	3.44	.	.	.
CCCOC(=O)c1ccc(-c2ccc(C=O)o2)cc1	.	.	4.83	.	.	50.4
Nc1ccccc1NC(=O)c1ccccc1	.	.	3.9	.	.	.
CCc1nc2ccccc2c(C(=O)OCC(=O)Nc2ccc(S(=O)(=O)N3CCOCC3)cc2)c1C	.	.	.	.	.	.
O=C1NC(=S)NC1=Cc1ccc(O)cc1	/	.	/	/	/	/
CCS(=O)(=O)c1ccc(N=Nc2ccc(O)c3ncccc23)c(OC)c1	.	70	.	.	.	.
O=C(N/N=C/c1ccc(Br)s1)c1ccccn1	.	52	3.5	.	66	.
COc1ccc(CNC(=O)CC[C@H]2O[C@@H](n3cnc4c(NC(=O)c5ccccc5)ncnc43)[C@H](O)[C@@H]2O)cc1	/	.	/	/	/	/
Nc1ccc(-c2nc3ccc([N+](=O)[O-])cc3[nH]2)cc1	.	.	7.1	.	.	.
O=C(Nc1ccccn1)C(=O)Nc1ccccn1	/	.	/	/	/	.
O=C(Cc1ccccc1)Nc1ccc(NC(=O)c2ccco2)nc1	.	.	.	.	.	.
CCOC(=O)c1cccc(NC(=O)c2cc3ccccc3o2)c1	/	.	/	/	/	/
CCOC(=S)SCC(=O)Nc1nc(-c2ccc(Br)cc2)cs1	.	.	4.6	.	.	.
COc1ccc(-c2cc(=O)c3cc(C)ccc3[nH]2)cc1	.	73	6.5	.	82	.
Cc1cc(C)c(NC(=S)NC(=O)c2ccccc2)cc1C	/	.	/	/	/	/
Cc1nc(SCCC(=O)O)c2cc(-c3ccccc3)sc2n1	/	63	/	/	/	/
Cc1ccc(Nc2nc(N)nc(-c3oc4ccccc4c3C)n2)cc1	.	.	/	.	.	.
COc1ccc(C2C(C(=O)N3CCCCC3)c3ccccc3C(=O)N2C)cc1 (stereo not given)	.	.	.	.	.	.
Cc1cc(C)n2nc(C(=O)Nc3ccc4c(c3)CCC4)nc2n1	.	.	.	.	52	.
COc1ccc(C(=O)N/N=C/c2sc3ccccc3c2O)cc1	.	.	.	.	.	.
CCCCCCCCN1C(=O)[C@H](CC(=O)N2CCN(C(=O)C3CC3)CC2)C[C@@]2(C(=O)OC)CC(C)(C)CC=C12	/	.	/	/	/	/
O=C(Nc1nc2ccc(S(=O)(=O)N3CCCC3)cc2s1)c1ccccn1	.	.	.	.	.	.
Cc1ccc(C)c(C(=O)Nc2nc3ccccc3[nH]2)c1	/	.	/	/	/	/
COC(=O)[C@@]12C[C@@H](CC(=O)NCc3cccc(C(F)(F)F)c3)C(=O)N(CCc3ccc(OC)c(OC)c3)C1=CCC(C)(C)C2	/	.	/	/	/	/
O=C1C(F)=CC(COC(c2ccccc2)(c2ccccc2)c2ccccc2)OC1n1cc(F)c(=O)[nH]c1=O (stereo not given)	/	89.0	/	/	/	/
SMILES	FLuc act counter	TRAIL sens C8	NF-kB neuron act	APP 5'UTR act	FLuc inhib CS	PPC-1+TRAIL kill
COc1ccc(CCN(C)C(=O)CCc2nnc(-c3ccccc3)o2)cc1OC	.	.	4.1	.	.	.
COC(=O)C1=CN(c2ccc(N3CCOCC3)cc2)C(N)=C(C#N)C1c1cccc(F)c1 (stereo not given)	/	.	/	/	/	/
CC(C)(C)Cc1c(-c2ccc(C#N)cc2)nc2c(Cl)cc(C(F)(F)F)cn12	/	.	/	/	/	/
S=C(c1ccc(-c2cccc(Cl)c2)o1)N1CCCCC1	.	.	.	180	54	.
Cc1ccc2nc(NC(=O)c3ccccc3F)sc2c1	/	58	/	/	/	/
CCOC(=O)C(=O)N(C)c1c(CC)nc2c(OCc3ccc(OC(F)F)cc3)cccn12	/	.	/	/	/	/
COCCn1c(C)cc(C2=NNC(=Nc3ccccc3)SC2)c1C	.	.	.	155.3	88.0	.
Cc1ccc(/C=N/n2c(-c3ccccc3)n[nH]c2=S)cc1	/	.	/	/	/	/
COc1ccc(N=C2C(=Nc3ccc(OC)cc3)N(c3ccccc3)C(=S)N2C(=O)c2ccc(Cl)cc2)cc1	.	.	6.8	.	.	.
Cc1cccc(C)c1NC(=O)C1(C)CN(S(C)(=O)=O)CC(=O)N1Cc1ccc2c(c1)OCO2 (stereo not given)	/	.	/	/	/	/
Oc1ccccc1-c1cc(-c2ccccc2Cl)[nH]n1	.	.	8.68	231.3	.	.
CCC(=O)N1CCC1(C)C(=O)Nc1ccc(Cl)c(Cl)c1 (stereo not given)	/	.	/	/	/	/
Cc1ccc(Nc2nc3ccccc3[nH]2)nc1	.	.	5.38	.	.	.
CSc1nsc(SCC(=O)Nc2ccc3c(c2)OCCO3)n1	.	.	4.04	141.0	.	.
COc1ccc(-c2nc3c4ccccc4ccn3c2Cc2ccccc2)cc1OC	/	.	/	/	/	/
S=C(Nc1ccccn1)c1ccccn1	.	.	20	.	.	.
O=[N+]([O-])/C=C/c1c(OCc2ccccc2)ccc2ccccc12	.	60	.	.	.	.
COc1ccc(NC(=O)c2cc3ccccn3n2)cc1	.	.	6	149	80	.
CCOC(=O)c1ccc2nc(NC(=O)C(C)C)sc2c1	.	.	4.2	.	.	.
COCCN1C(=O)c2ccccc2C1c1nnnn1Cc1ccccc1 (stereo not given)	/	.	/	/	/	/
CCN1/C(=C/C=C/c2oc3ccc(-c4ccccc4)cc3[n+]2CC)Oc2ccc(-c3ccccc3)cc21	.	79	.	.	.	57
CCOC(=O)c1ccc(N/C=C/C(=O)C(C)(C)C)cc1	.	.	4.2	.	.	.
CC(=O)NC(c1ccccc1)c1nc(-c2cccs2)cs1 (stereo not given)	/	.	/	/	/	/
CC(=O)Nc1ccc(-c2nc3cc(Cl)ccc3o2)cc1	/	.	/	/	/	/
Cc1nc(-c2ccccc2)sc1-c1ccnn1C	.	.	6.4	141	57	.
SMILES	FLuc act counter	TRAIL sens C8	NF-kB neuron act	APP 5'UTR act	FLuc inhib CS	PPC-1+TRAIL kill
CC(=O)c1c(C)nc(-c2ccccc2)nc1N	.	.	.	.	.	.
O=C(/C=C/c1ccco1)Nc1ccc(C(=O)N2CCOCC2)cc1	.	.	.	.	.	.
CCCCS/C(N)=N/N=C/c1ccccc1O	.	.	.	/	.	.
Cc1cc(C)cc(NC(=O)CSc2nnc(-c3ccccc3C)o2)c1	.	.	4.19	.	.	.
O=C(/C=C/Nc1cccc([N+](=O)[O-])c1)c1cccs1	.	.	7.5	184	51	.
Cc1ccc2nc(-c3cc(-c4ccccc4)no3)cn2c1	/	57	/	/	/	.
Oc1ccc(-c2csc(-c3cccnc3)n2)c(O)c1	.	.	.	.	53.4	.

Screening data from PubChem.
